Data set [1] deals with Bel-7402. Put plainly: Cytotoxicity against human Bel7402 cells after 96 hrs by MTT assay. Format: functional, cell-based. The conditions noted are these: Bel-7402, 96 h. In short, it runs like this:
(§1)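 Cells kept in RPMI 1640 with 10% FBS, penicillin and streptomycin, at 37 °C in 5% CO2. Seeded at 1.5 × 10^3 cells per well and left 24 h. Compounds added in DMSO, five concentrations over a final 0.01-10 […], each in three parallel wells, for 96 h. MTT (0.2%) added for 4 h, formazan dissolved in DMSO, read at 570 nm. IC50 taken from dose-response curves as 50% loss of optical density versus DMSO control.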
(In general: Tetrazolium assays rely on reduction of a dye to a coloured formazan, in cell work by metabolically active cells.)

In data set [2] the test system is BGC-823. Put plainly: Cytotoxicity against human BGC823 cells after 96 hrs by MTT assay. Format: functional, cell-based. The conditions noted are these: BGC-823, 96 h. In short, it runs like this:
as §1

For data set [3], the system named is A549. Briefly: Cytotoxicity against human A549 cells after 96 hrs by MTT assay. Format: functional, cell-based. The conditions noted are these: A549, 96 h. In short, it runs like this:
as §1

For data set [4], the system named is A2780. Briefly: Cytotoxicity against human A2780 cells after 96 hrs by MTT assay. Format: functional, cell-based. The conditions noted are these: A2780, 96 h. Summed up:
as §1

Data set [5] relates to HCT-8. Put plainly: Cytotoxicity against human HCT8 cells after 96 hrs by MTT assay. The class given is functional, cell-based. The conditions noted are these: HCT-8, 96 h. Summed up: as §1
Data set [6] is described as follows: Toxicity in rabbit erythrocytes assessed as hemolytic activity. Format: cell-based, Oryctolagus cuniculus, Erythrocyte. Summed up:
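Rabbit erythrocytes prepared by the Chinese Pharmacopoeia method. Compounds tested at 0.01, 0.05, 0.1, 0.5, 2.5, 10 and 100 µM using a procedure adapted from the literature. Result given as HC50.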

In general, IC50 refers to the concentration at which inhibition is half-maximal. A low value points to higher potency. For orientation: HC50 means the concentration that lyses half of the red blood cells.

Turning to `C=C[C@](C)(CC/C=C(\CO)C(=O)O[C@H]1[C@H](O[C@](C)(C=C)CC/C=C(\C)C(=O)O[C@H]2[C@H](O)[C@@H](O)[C@H](O[C@](C)(C=C)CC/C=C(\CO)C(=O)O[C@H]3C[C@]4(C(=O)O[C@@H]5O[C@H](CO)[C@@H](O)[C@H](O)[C@H]5O[C@@H]5O[C@@H](C)[C@H](O[C@@H]6O[C@@H](CO)[C@H](O)[C@H]6O)[C@@H](O[C@@H]6O[C@H](CO)[C@@H](O)[C@H](O)[C@H]6O)[C@H]5O)[C@H](O)C[C@]5(C)C(=CC[C@@H]6[C@@]7(C)CC[C@H](O[C@@H]8O[C@H](CO[C@@H]9O[C@H](C)[C@H](O)[C@H](O)[C@H]9O[C@@H]9OC[C@@H](O)[C@H](O)[C@H]9O)[C@@H](O)[C@H](O)[C@H]8O)C(C)(C)[C@@H]7CC[C@]65C)[C@@H]4CC3(C)C)O[C@@H]2C)O[C@H](C)[C@@H](O)[C@@H]1O)O[C@@H]1O[C@H](C)[C@@H](O)[C@H](O)[C@H]1O` [ALBIZOSIDE A], the IC50 in data set [1] came to 2600 nM; in data set [2], 1600 nM; in data set [3], 1900 nM; in data set [4], 1300 nM; in data set [5] it was 5600 nM. Also, the HC50 in data set [6] worked out at 400 nM.
In the case of `C=C[C@](C)(CC/C=C(\CO)C(=O)O[C@H]1[C@H](O[C@](C)(C=C)CC/C=C(\C)C(=O)O[C@H]2[C@H](O)[C@@H](O)[C@H](O[C@](C)(C=C)CC/C=C(\CO)C(=O)O[C@H]3C[C@]4(C(=O)O[C@@H]5O[C@H](CO)[C@@H](O)[C@H](O)[C@H]5O[C@@H]5O[C@@H](C)[C@H](O[C@@H]6O[C@@H](CO)[C@H](O)[C@H]6O)[C@@H](O[C@@H]6O[C@H](CO)[C@@H](O)[C@H](O)[C@H]6O)[C@H]5O)[C@H](O)C[C@]5(C)C(=CC[C@@H]6[C@@]7(C)CC[C@H](O[C@@H]8O[C@H](CO[C@@H]9O[C@H](C)[C@H](O)[C@H](O)[C@H]9O[C@@H]9OC[C@@H](O)[C@H](O)[C@H]9O)[C@@H](O)[C@H](O)[C@H]8O[C@@H]8O[C@H](CO)[C@@H](O)[C@H](O)[C@H]8O)C(C)(C)[C@@H]7CC[C@]65C)[C@@H]4CC3(C)C)O[C@@H]2C)O[C@H](C)[C@@H](O)[C@@H]1O)O[C@@H]1O[C@H](C)[C@@H](O)[C@H](O)[C@H]1O` [ALBIZOSIDE B], the IC50 in data set [1] is 1300 nM; in data set [2] it was 3800 nM; in data set [3], 300 nM; in data set [4], 1200 nM; in data set [5] it was 1300 nM. In data set [6], the HC50 is 700 nM.
Consider `C=C[C@](C)(CC/C=C(\C)C(=O)O[C@H]1[C@H](O)[C@@H](O)[C@H](O[C@](C)(C=C)CC/C=C(\CO)C(=O)O[C@H]2C[C@]3(C(=O)O[C@@H]4O[C@H](CO)[C@@H](O)[C@H](O)[C@H]4O[C@@H]4O[C@@H](C)[C@H](O[C@@H]5O[C@@H](CO)[C@H](O)[C@H]5O)[C@@H](O[C@@H]5O[C@H](CO)[C@@H](O)[C@H](O)[C@H]5O)[C@H]4O)[C@H](O)C[C@]4(C)C(=CC[C@@H]5[C@@]6(C)CC[C@H](O[C@@H]7O[C@H](CO[C@@H]8OC[C@H](O)[C@H](O)[C@H]8O[C@@H]8OC[C@@H](O)[C@H](O)[C@H]8O)[C@@H](O)[C@H](O)[C@H]7O[C@@H]7O[C@H](CO)[C@@H](O)[C@H](O)[C@H]7O)C(C)(C)[C@@H]6CC[C@]54C)[C@@H]3CC2(C)C)O[C@@H]1C)O[C@@H]1O[C@H](C)[C@@H](O)[C@H](O)[C@H]1O` [ALBIZOSIDE C], for which the IC50 amounted to 400 nM in data set [1]; 1700 nM in data set [2]; 10 nM in data set [3]; 300 nM in data set [4]; 400 nM in data set [5]. Also, the HC50 in data set [6] was determined as 700 nM.
The compound `CC[C@@]1(O)C(=O)OCc2c1cc1n(c2=O)Cc2cc3ccccc3nc2-1` [CAMPTOTHECIN] gave an IC50 in data set [4] of 300 nM.
Consider `C=C[C@](C)(CC/C=C(\CO)C(=O)O[C@H]1C[C@]2(C(=O)O[C@@H]3O[C@H](CO)[C@@H](O)[C@H](O)[C@H]3O[C@@H]3O[C@@H](C)[C@H](O[C@@H]4O[C@@H](CO)[C@H](O)[C@H]4O)[C@@H](O[C@@H]4O[C@H](CO)[C@@H](O)[C@H](O)[C@H]4O)[C@H]3O)[C@H](O)C[C@]3(C)C(=CC[C@@H]4[C@@]5(C)CC[C@H](O[C@@H]6O[C@H](CO[C@@H]7O[C@H](C)[C@H](O)[C@H](O)[C@H]7O[C@@H]7OC[C@@H](O)[C@H](O)[C@H]7O)[C@@H](O)[C@H](O)[C@H]6O)C(C)(C)[C@@H]5CC[C@]43C)[C@@H]2CC1(C)C)O[C@@H]1O[C@H](C)[C@@H](O)[C@H](O)[C@H]1O` [PROSAPOGENIN 10], for which the IC50 in data set [1], in data set [2], in data set [3], in data set [4] and in data set [5] was above 10000 nM throughout. Further, the HC50 in data set [6] stood at 128000 nM.

The values are drawn from ChEMBL document CHEMBL1151833, “Cytotoxic oleanane triterpene saponins from Albizia chinensis” (J Nat Prod, 2009).
